Reference: ChEMBL document CHEMBL2010650, “Synthetic N-alkylated iminosugars as new potential immunosuppressive agents” (ACS Med Chem Lett, 2011)
Calls of active or inactive are those of the source. The rule behind the calls is not given here.

How the values were obtained:
Splenocyte [1] = assay: Immunosuppressive activity in BALB/c mouse splenocytes assessed as reduction in concanavalin-A-induced IL4 production at 1 uM after 48 hrs by ELISA; format: functional; design: scale not given: the % may be the effect or the level left
How it was run: (§1)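 Splenocytes induced with 2.5 μg/mL Con A, co-incubated with compound 48 h at 37 °C, 5% CO₂. Culture supernatant assayed for IFN-γ or IL-4 by mouse ELISA kit. Reduction is relative to Con A-only control, with CsA 1 μM as positive control.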

Splenocyte [2] = assay: Immunosuppressive activity in BALB/c mouse splenocytes assessed as reduction in concanavalin-A-induced IFN-gamma production at 1 uM after 48 hrs by ELISA; format: functional; design: scale not given: the % may be the effect or the level left; how it was run: as §1
Mus musculus [3] = species on record: Mus musculus; assay: Toxicity in C57BL/6 mouse transplanted with trunk skin of BALB/c mouse assessed as mortality; format: organism-based; details: in vivo
Th1 = assay: Immunosuppressive activity in Th1 cells assessed as reduction of IFNgamma production; format: functional, cell-based
Th2 = assay: Immunosuppressive activity in Th2 cells assessed as reduction of IL-4 production; format: functional, cell-based
[4] = Immunosuppressive activity in BALB/c mouse splenocytes assessed as inhibition of concanavalin-A-induced cell proliferation at 30 uM after 48 hrs by MTT assay; format: functional; details: Splenocyte
How it was run: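 Mouse splenocytes stimulated with Con A at 2.5 μg/mL, incubated with compound at 37 °C, 5% CO₂ for 48 h. Proliferation read by MTT assay. Con A-treated cells serve as control, CsA (1 μM) as positive control. Inhibition is expressed relative to control, as means ± SEM.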

Splenocyte [5] = assay: Immunosuppressive activity in BALB/c mouse splenocytes assessed as reduction in concanavalin-A-induced IL4 production at 30 uM after 48 hrs by ELISA; format: functional; design: scale not given: the % may be the effect or the level left; how it was run: as §1
Splenocyte [6] = assay: Immunosuppressive activity in BALB/c mouse splenocytes assessed as reduction in concanavalin-A-induced IFN-gamma production at 30 uM after 48 hrs by ELISA; format: functional; design: scale not given: the % may be the effect or the level left; how it was run: as §1
Mus musculus [7] = assay: Immunosuppressive activity in C57BL/6 mouse transplanted with trunk skin of BALB/c mouse assessed as increase of allograft mean survival time at 50 umol/kg, sc (reference value: 11.25 +/- 1.83 days); format: functional
[8] = Toxicity in subcutaneously dosed C57BL/6 mouse transplanted with trunk skin of BALB/c mouse; format: organism-based; details: in vivo, sc

Row | SMILES | Activity (Splenocyte [1]) | Activity (Splenocyte [2]) | Activity (Mus musculus [3]) | Activity (Th1) | Activity (Th2) | inhibition at 30 µM [4] | Activity (Splenocyte [5]) | Activity (Splenocyte [6]) | MST (Mus musculus [7]) | LD50 [8]
1 | C/C=C/C[C@@H](C)[C@@H](O)[C@H]1C(=O)N[C@@H](CC)C(=O)N(C)CC(=O)N(C)[C@@H](CC(C)C)C(=O)N[C@@H](C(C)C)C(=O)N(C)[C@@H](CC(C)C)C(=O)N[C@@H](C)C(=O)N[C@H](C)C(=O)N(C)[C@@H](CC(C)C)C(=O)N(C)[C@@H](CC(C)C)C(=O)N(C)[C@@H](C(C)C)C(=O)N1C [CYCLOSPORINE] | 96.8% | 97.1% | – | – | – | – | – | – | – | –
2 | CCCCCCCCCCN1C[C@@H](O)[C@H](O)[C@@H](O)C1 | – | – | Non-toxic | Active | Active | 45.9% | 60.9% | 89.1% | 14.71 days | –
3 | CCCCCCCCCCN1C[C@@H](O)C(O)[C@H](O)C1 | – | – | Non-toxic | Active | Active | 59% | 85.6% | 75% | 15.2 days | –
4 | CCCCCCCCCCN1C[C@@H](O)[C@@H](O)C1 | – | – | Non-toxic | Active | Active | 61% | 88.6% | 94.7% | 15.6 days | 392 mg/kg
5 | CCCCCCCCCCN1C[C@H](O)C(O)[C@@H](O)C1 | – | – | Non-toxic | Active | Active | 57.2% | 95.7% | 78.1% | 14.14 days | –
6 | CCCCCCCCCCN1C[C@H](O)[C@@H](O)[C@@H](O)C1=O | – | – | – | – | – | < 40% | – | – | – | –
7 | CCCCCCCCCCN1C[C@@H](O)[C@@H](O)[C@H](O)C1=O | – | – | – | – | – | < 40% | – | – | – | –
8 | CCCCCCCCN1C[C@@H](O)[C@H](O)[C@@H](O)C1 | – | – | – | Active | – | 27.1% | 8.7% | 40.3% | – | –
9 | CCCCCCCCCCN1C[C@H](O)[C@H](O)C1=O | – | – | – | – | – | < 40% | – | – | – | –
10 | CCCCCCCCCCN1C[C@H](O)[C@@H](O)[C@H](O)C1=O | – | – | – | – | – | < 40% | – | – | – | –
